Laboratory results published in ChEMBL document CHEMBL3244124, “Synthesis of 2-substituted primaquine analogues as potential antimalarials” (J Med Chem, 1978).
Active and inactive are the calls of the source. The calls are words filed in the database; no cut-off is given here.

Columns and labels:
Leishmania donovani [1] = test: Potency index, ratio of glucantime to compound for antileishmanial activity against Leishmania donovani infected in hamster assessed as 90% suppression of parasitemia at 13 to 208 mg/kg/day, im bid administered 4 days measured for 8 days; type: functional; details: route intramuscular
Method in brief: (§1)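 Hamsters infected with Leishmania donovani were assessed in an 8-day test. Seven animals per drug level received 208, 52 or 13 mg/kg/day. Percent suppression of parasites was calculated against infected, untreated controls (seven to ten animals). Glucantime index G = SD90 of Glucantime / SD90 of the new drug, where SD90 is the dose giving 90% parasite suppression.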

Schistosoma mansoni = test: Antiparasitic activity against Schistosoma mansoni infected in mouse assessed as survival up to 49 days at 1280 mg/kg, sc administered through peanut oil on day 2 post infection; type: functional, organism-based; set-up: dose 1280 mg/kg
Mus musculus [2] = test: Toxicity in mouse infected with blood stage of Plasmodium berghei assessed as mortality at 320 mg/kg, sc measured on day 5; type: organism-based; set-up: dose 320 mg/kg, route subcutaneous; details: in vivo
Method in brief: (§2)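 P. berghei-infected mice, five per group, after subcutaneous dosing. Deaths occurring 2 to 5 days after drug administration are scored as drug toxicity rather than infection.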

Plasmodium berghei [3] = test: Antimalarial activity against blood stage of Plasmodium berghei infected in mouse assessed as increase in mean survival time at 80 mg/kg, sc; type: functional; details: route subcutaneous
Mus musculus [4] = test: Toxicity in mouse infected with blood stage of Plasmodium berghei assessed as mortality at 160 mg/kg, sc measured on day 2; type: organism-based; set-up: route subcutaneous, dose 160 mg/kg; details: in vivo; method in brief: as §2
Plasmodium berghei [5] = test: Antimalarial activity against blood stage of Plasmodium berghei infected in mouse assessed as increase in mean survival time at 160 mg/kg, sc; type: functional; details: route subcutaneous
Mus musculus [6] = test: Toxicity in mouse infected with blood stage of Plasmodium berghei assessed as mortality at 640 mg/kg, sc measured on day 5; type: organism-based; set-up: dose 640 mg/kg, route subcutaneous; details: in vivo; method in brief: as §2
Plasmodium cynomolgi = test: Antimalarial activity against sporozoite stage of Plasmodium cynomolgi infected in rhesus monkey assessed as radical curative activity measured for 90 days; type: functional, organism-based
Plasmodium berghei [7] = test: Antimalarial activity against blood stage of Plasmodium berghei infected in mouse assessed as increase in mean survival time at 320 mg/kg, sc; type: functional; details: route subcutaneous
Plasmodium berghei [8] = test: Antimalarial activity against blood stage of Plasmodium berghei infected in mouse assessed as increase in mean survival time at 640 mg/kg, sc; type: functional; details: route subcutaneous
Leishmania donovani [9] = test: Potency index, ratio of glucantime to compound for antileishmanial activity against Leishmania donovani infected in hamster assessed as 90% suppression of parasitemia at 3.25 mg/kg/day, im bid administered 4 days measured for 8 days; type: functional; details: route intramuscular
Mus musculus [10] = test: Toxicity in mouse infected with blood stage of Plasmodium berghei assessed as mortality at 80 to 640 mg/kg, sc measured for 5 days; type: organism-based; set-up: dose 80-640 mg/kg, route subcutaneous; details: in vivo, 120 h; method in brief: as §2
Leishmania donovani [11] = test: Antileishmanial activity against Leishmania donovani infected in hamster assessed as inhibition of parasitemia at 52 mg/kg/day, im bid administered for 4 days relative to control; type: functional; details: 96 h, route intramuscular; method in brief: as §1
Mus musculus [12] = test: Toxicity in mouse infected with blood stage of Plasmodium berghei assessed as mortality at 160 mg/kg, sc measured on day 1; type: organism-based; set-up: dose 160 mg/kg, route subcutaneous; details: in vivo
Mus musculus [13] = test: Toxicity in mouse infected with blood stage of Plasmodium berghei assessed as mortality at 320 mg/kg, sc measured on day 2; type: organism-based; set-up: dose 320 mg/kg, route subcutaneous; details: in vivo; method in brief: as §2
Mus musculus [14] = test: Toxicity in mouse infected with blood stage of Plasmodium berghei assessed as mortality at 640 mg/kg, sc measured on day 3; type: organism-based; set-up: dose 640 mg/kg, route subcutaneous; details: in vivo; method in brief: as §2
[15] = system: Trypanosoma brucei rhodesiense; test: Antitrypanosomal activity against blood stage of Trypanosoma rhodesiense infected in mouse; type: functional, organism-based
Leishmania donovani [16] = test: Potency index, ratio of glucantime to compound for antileishmanial activity against Leishmania donovani infected in hamster assessed as 90% suppression of parasitemia at 208 mg/kg/day, im bid administered 4 days measured for 8 days; type: functional; details: route intramuscular; method in brief: as §1
Mus musculus [17] = test: Toxicity in mouse infected with blood stage of Plasmodium berghei assessed as mortality at 640 mg/kg, sc measured on day 2; type: organism-based; set-up: dose 640 mg/kg, route subcutaneous; details: in vivo; method in brief: as §2
Leishmania donovani [18] = test: Potency index, ratio of glucantime to compound for antileishmanial activity against Leishmania donovani infected in hamster assessed as 90% suppression of parasitemia at 13 mg/kg/day, im bid administered 4 days measured for 8 days; type: functional; details: route intramuscular; method in brief: as §1

In the case of `COc1cc(NC(C)CCCN)c2nc(N)ccc2c1.O=C(O)/C=C\C(=O)O` (stereo unspecified), the Ratio (Leishmania donovani [1]) is reported as 0 and the Activity (Schistosoma mansoni) is reported as “inactive”.
In the case of `COc1cc(NC(C)CCCN)c2ncccc2c1` (stereo unspecified) [PRIMAQUINE], the Activity (Mus musculus [2]) is reported as “Toxic”, the Ratio (Leishmania donovani [1]) is reported as 0.96 and the Survival (Plasmodium berghei [3]) is reported as 9.4 days. For the same molecule, the Activity (Mus musculus [4]) was “Toxic”, the Survival (Plasmodium berghei [5]) was 10.8 days and the Activity (Mus musculus [6]) was “Toxic”.
With `CCc1ccc2cc(OC)cc(NC(C)CCCN)c2n1.O=C(O)/C=C\C(=O)O` (stereo unspecified) the Activity (Plasmodium cynomolgi) was “inactive”, the Survival (Plasmodium berghei [3]) was 6.7 days and the Survival (Plasmodium berghei [7]) was 9.9 days. The Activity (Schistosoma mansoni) was “inactive”, the Survival (Plasmodium berghei [8]) was 13.9 days and the Survival (Plasmodium berghei [5]) was 8.3 days. For the same molecule, the Ratio (Leishmania donovani [9]) was 10 and the Activity (Mus musculus [10]) was “Non-toxic”.
For `COc1cc(NC(C)CCCN)c2nc(N(C)C)ccc2c1.O=C(O)/C=C/C(=O)O` (stereo unspecified), the Activity (Mus musculus [2]) was “Toxic”, the Survival (Plasmodium berghei [3]) was 4.9 days and the inhibition in vivo at 52 mg/kg/day (Leishmania donovani [11]) was 99%. For the same molecule, the Activity (Mus musculus [12]) was “Toxic”, the Survival (Plasmodium berghei [5]) was 5.2 days and the Activity (Mus musculus [6]) was “Toxic”.
`COc1cc(NC(C)CCCN)c2nc(Cl)ccc2c1.O=C(O)/C=C\C(=O)O` (stereo unspecified) was tested, and the Activity (Plasmodium cynomolgi) was “inactive”, the Activity (Mus musculus [13]) was “Toxic” and the Survival (Plasmodium berghei [3]) was 1.2 days. For the same molecule, the Survival (Plasmodium berghei [7]) was 4 days, the Activity (Mus musculus [14]) was “Toxic” and the Activity [15] was “inactive”. The Activity (Mus musculus [4]) was “Toxic”, the Survival (Plasmodium berghei [8]) was 5.5 days and the Survival (Plasmodium berghei [5]) was 3 days. The Ratio (Leishmania donovani [16]) was 0.3.
`C=Cc1ccc2cc(OC)cc(NC(C)CCCN)c2n1.O=C(O)/C=C/C(=O)O` (stereo unspecified) was tested, and the Activity (Mus musculus [17]) was “Toxic”, the Activity (Mus musculus [13]) was “Toxic” and the Survival (Plasmodium berghei [3]) was 2.9 days. The Survival (Plasmodium berghei [7]) was 5.3 days, the Activity (Mus musculus [4]) was “Toxic” and the Survival (Plasmodium berghei [8]) was 7.9 days. The Survival (Plasmodium berghei [5]) was 3.3 days.
For `COc1cc(NC(C)CCCN)c2nc(OC)ccc2c1.O=C(O)/C=C\C(=O)O` (stereo unspecified), the Ratio (Leishmania donovani [18]) was 2.4, the Activity (Mus musculus [2]) was “Toxic” and the Activity (Plasmodium cynomolgi) was “inactive”. The Survival (Plasmodium berghei [3]) was 6.1 days, the Activity (Mus musculus [12]) was “Toxic” and the Survival (Plasmodium berghei [5]) was 7.9 days. For the same molecule, the Activity (Mus musculus [6]) was “Toxic”.
